Laboratory results from ChEMBL document CHEMBL5038630 (J Med Chem, 2022).
Calls of active or inactive are those of the source. The calls are words filed in the database; no cut-off is given here.

Experiments:
[1] = target: Glutamate NMDA receptor; Grin1/Grin2b (Rattus norvegicus, UniProt P35439+Q00960); test: Agonist activity at rat GluN1/GluN2B NMDA receptor expressed in Xenopus oocytes measured after 4 days in presence of L-glutamte by two-electrode voltage-clamp recording assay; assay type: cell-based, Oocyte
Sequence of Glutamate NMDA receptor; Grin1/Grin2b (Q00960 whole entry, other chains not shown): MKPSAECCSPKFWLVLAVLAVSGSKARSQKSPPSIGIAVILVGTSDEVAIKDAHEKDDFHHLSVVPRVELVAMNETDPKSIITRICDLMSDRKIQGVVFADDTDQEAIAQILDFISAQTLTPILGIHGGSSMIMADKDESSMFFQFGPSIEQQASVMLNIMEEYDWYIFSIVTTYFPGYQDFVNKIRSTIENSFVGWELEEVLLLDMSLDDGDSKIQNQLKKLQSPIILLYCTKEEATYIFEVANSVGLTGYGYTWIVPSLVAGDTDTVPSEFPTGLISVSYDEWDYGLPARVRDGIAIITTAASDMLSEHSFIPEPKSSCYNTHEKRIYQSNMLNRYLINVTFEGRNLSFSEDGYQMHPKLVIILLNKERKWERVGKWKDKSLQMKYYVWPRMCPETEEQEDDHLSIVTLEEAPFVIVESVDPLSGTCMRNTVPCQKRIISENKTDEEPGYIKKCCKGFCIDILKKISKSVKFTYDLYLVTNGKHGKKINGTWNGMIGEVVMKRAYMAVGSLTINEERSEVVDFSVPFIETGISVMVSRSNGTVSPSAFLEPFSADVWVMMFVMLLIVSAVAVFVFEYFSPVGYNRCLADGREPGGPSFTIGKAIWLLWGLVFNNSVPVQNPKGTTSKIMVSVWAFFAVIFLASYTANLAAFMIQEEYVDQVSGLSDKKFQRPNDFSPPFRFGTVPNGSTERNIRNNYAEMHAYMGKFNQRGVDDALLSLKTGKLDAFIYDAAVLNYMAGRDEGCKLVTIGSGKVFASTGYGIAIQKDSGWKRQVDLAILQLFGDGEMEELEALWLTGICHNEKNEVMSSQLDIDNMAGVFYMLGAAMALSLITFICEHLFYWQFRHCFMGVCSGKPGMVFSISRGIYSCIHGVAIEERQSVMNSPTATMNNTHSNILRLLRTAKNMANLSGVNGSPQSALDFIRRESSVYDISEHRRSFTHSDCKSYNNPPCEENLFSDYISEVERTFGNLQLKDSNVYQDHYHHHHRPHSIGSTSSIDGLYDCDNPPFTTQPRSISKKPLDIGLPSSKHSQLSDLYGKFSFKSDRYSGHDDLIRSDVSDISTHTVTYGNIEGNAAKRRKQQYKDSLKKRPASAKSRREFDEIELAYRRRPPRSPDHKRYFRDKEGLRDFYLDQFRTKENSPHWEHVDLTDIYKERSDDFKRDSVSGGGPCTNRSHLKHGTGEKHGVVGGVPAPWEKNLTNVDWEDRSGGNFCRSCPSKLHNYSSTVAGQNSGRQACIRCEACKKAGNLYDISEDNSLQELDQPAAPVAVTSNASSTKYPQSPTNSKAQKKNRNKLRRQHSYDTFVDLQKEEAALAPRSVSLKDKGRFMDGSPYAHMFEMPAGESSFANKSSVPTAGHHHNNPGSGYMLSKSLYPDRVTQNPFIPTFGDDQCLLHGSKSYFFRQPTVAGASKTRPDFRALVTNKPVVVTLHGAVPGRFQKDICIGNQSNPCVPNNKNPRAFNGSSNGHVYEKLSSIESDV
In short: (§1)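 Rat GluN1 plus GluN2A or GluN2B cRNA (1:2) in Xenopus oocytes. TEVC at −40 mV, room temperature, 2–4 days post-injection. Bath: 90 mM NaCl, 1 mM KCl, 10 mM HEPES, 0.5 mM BaCl2, 0.01 mM EDTA, pH 7.4. Oocytes were BAPTA-injected before recording. Agonist applied with 300 μM L-Glu throughout. NR means <5% response at the stated concentration. 3–14 oocytes.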

[2] = tested on: Oocyte; test: Agonist activity at mutant GluN1 F484A/T518 mutant//GluN3B NMDA receptor (unknown origin) expressed in Xenopus oocytes measured after 4 days in presence of glycine by two-electrode voltage-clamp recording assay; assay type: cell-based; conditions: Homo sapiens, time 4.0 day
[3] = Agonist activity at wild type GluN1/GluN2A NMDA receptor (unknown origin) expressed in Xenopus oocytes measured after 4 days in presence of L-glutamate by two-electrode voltage-clamp recording assay; conditions: Homo sapiens, Oocyte, 96 h
[4] = Agonist activity at GluN1/GluN2A V783F mutant NMDA receptor (unknown origin) expressed in Xenopus oocytes measured after 4 days in presence of glycine by two-electrode voltage-clamp recording assay; assay type: cell-based; conditions: Homo sapiens, Oocyte, 96 h
In short: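 Rat GluN1 and GluN2A cRNA (1:2) injected into Xenopus oocytes, which received 50 nL of 50 mM BAPTA 10–30 min before recording. TEVC done 2–4 days after injection at room temperature, −40 mV, in 90 mM NaCl, 1 mM KCl, 10 mM HEPES, 0.5 mM BaCl2, 0.01 mM EDTA, pH 7.4. Agonist applied with 300 μM L-Glu continuously present, DMSO <0.5%.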

[5] = tested on: GluN1/GluN2A (Rattus norvegicus); test: Agonist activity at wild type GluN1/GluN2A NMDA receptor (rat) expressed in Xenopus oocytes assessed as relative maximal efficacy measured at 10 uM after 4 days in presence of glycine by two-electrode voltage-clamp recording assay relative to glycine; conditions: filed as agonist, time 4.0 day
[6] = tested on: Oocyte; test: Agonist activity at wild type GluN1/GluN2A-V783L mutant NMDA receptor (unknown origin) expressed in Xenopus oocytes assessed as relative maximal efficacy measured at 10 uM after 4 days in presence of glycine by two-electrode voltage-clamp recording assay relative to glycine; assay type: cell-based; conditions: Homo sapiens, time 4.0 day
In short: (§2)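 Oocytes expressing GluN1 with wild-type GluN2A or with the GluN2A-V783L or V783F mutant were BAPTA-injected and recorded by TEVC in continuous 300 μM L-Glu. […] Values are mean ± SEM from 3–8 oocytes, compared with wild type by two-way ANOVA with Tukey's test.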

[7] = target: Glutamate NMDA receptor; Grin1/Grin2c (Rattus norvegicus, UniProt P35439+Q00961); test: Agonist activity at rat GluN1/GluN2C NMDA receptor expressed in Xenopus oocytes measured after 4 days in presence of L-glutamte by two-electrode voltage-clamp recording assay; assay type: cell-based, Oocyte
In short: (§3)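 Xenopus oocytes were injected with rat GluN1 and GluN2C or GluN2D cRNA (1:2) and recorded by TEVC 2–4 days later at −40 mV, room temperature, pH 7.4 HEPES/NaCl/BaCl2 saline. Concentration-response with 300 μM L-Glu present. NR means <5% response at the concentration given. DMSO ≤0.5%. 3–14 oocytes.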

[8] = Binding affinity at recombinant GluN1a/GluN2B NMDA receptor (unknown origin) expressed in Xenopus oocytes measured after 4 days in presence of L-glutamte by two-electrode voltage-clamp recording assay; assay type: cell-based, Homo sapiens; conditions: oocyte
[9] = target: Glutamate NMDA receptor; Grin1/Grin2a (Rattus norvegicus, UniProt P35439+Q00959); test: Agonist activity at rat GluN1/GluN2A NMDA receptor expressed in Xenopus oocytes measured after 4 days in presence of L-glutamte by two-electrode voltage-clamp recording assay; assay type: cell-based, Oocyte; in short: as §1
Sequence of Glutamate NMDA receptor; Grin1/Grin2a (Q00959 whole entry, other chains not shown): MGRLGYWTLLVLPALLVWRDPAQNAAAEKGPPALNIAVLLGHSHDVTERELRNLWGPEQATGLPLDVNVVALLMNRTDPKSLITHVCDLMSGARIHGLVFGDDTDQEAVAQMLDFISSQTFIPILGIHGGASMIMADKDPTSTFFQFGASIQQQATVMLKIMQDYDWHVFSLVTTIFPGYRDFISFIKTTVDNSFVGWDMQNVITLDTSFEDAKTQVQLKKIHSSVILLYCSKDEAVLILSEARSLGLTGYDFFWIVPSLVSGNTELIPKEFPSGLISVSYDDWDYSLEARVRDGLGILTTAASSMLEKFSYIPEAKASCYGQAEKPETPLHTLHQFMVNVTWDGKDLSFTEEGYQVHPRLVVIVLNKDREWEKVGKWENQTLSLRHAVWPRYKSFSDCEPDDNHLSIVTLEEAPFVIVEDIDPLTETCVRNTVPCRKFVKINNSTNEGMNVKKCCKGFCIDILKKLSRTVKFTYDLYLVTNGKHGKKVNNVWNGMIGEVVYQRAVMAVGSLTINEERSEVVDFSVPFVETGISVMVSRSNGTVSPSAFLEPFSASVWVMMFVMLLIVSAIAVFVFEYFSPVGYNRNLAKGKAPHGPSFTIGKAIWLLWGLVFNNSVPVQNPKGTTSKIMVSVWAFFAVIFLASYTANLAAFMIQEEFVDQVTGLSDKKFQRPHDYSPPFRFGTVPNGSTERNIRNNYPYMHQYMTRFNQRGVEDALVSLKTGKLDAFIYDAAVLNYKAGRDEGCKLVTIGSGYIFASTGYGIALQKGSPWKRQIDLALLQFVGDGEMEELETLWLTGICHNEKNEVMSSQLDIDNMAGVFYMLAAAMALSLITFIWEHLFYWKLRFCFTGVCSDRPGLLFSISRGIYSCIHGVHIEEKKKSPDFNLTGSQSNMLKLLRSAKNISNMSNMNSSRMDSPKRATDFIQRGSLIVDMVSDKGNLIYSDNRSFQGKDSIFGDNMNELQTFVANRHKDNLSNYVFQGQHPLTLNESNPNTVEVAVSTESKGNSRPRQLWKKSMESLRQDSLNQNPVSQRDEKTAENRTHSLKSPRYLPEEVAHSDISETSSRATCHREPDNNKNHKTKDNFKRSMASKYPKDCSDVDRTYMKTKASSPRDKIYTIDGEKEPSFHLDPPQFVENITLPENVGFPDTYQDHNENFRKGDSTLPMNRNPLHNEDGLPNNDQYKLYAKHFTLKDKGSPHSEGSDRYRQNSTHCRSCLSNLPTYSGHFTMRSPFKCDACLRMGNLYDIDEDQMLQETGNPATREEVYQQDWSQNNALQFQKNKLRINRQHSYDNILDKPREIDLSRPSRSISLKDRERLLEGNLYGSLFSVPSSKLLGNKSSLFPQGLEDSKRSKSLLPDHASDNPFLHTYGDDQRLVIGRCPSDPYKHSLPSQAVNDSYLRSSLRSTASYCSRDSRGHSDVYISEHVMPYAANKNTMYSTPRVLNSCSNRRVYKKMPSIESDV

[10] = tested on: Oocyte; test: Agonist activity at mutant GluN1 F484A/T518 mutant//GluN3A NMDA receptor (unknown origin) expressed in Xenopus oocytes measured after 4 days in presence of glycine by two-electrode voltage-clamp recording assay; assay type: cell-based; conditions: Homo sapiens, time 4.0 day
[11] = tested on: Oocyte; test: Agonist activity at recombinant GluN1a/GluN2B NMDA receptor (unknown origin) expressed in Xenopus oocytes assessed as inhibition of glycine-induced activation of current measured at 10 uM after 4 days in presence of L-glutamte by two-electrode voltage-clamp recording assay; assay type: cell-based; conditions: Homo sapiens, filed as agonist, time 4.0 day
In short: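 Oocytes expressing GluN1/2B were BAPTA-injected and held under two-electrode voltage clamp in continuous 300 μM L-Glu. […] Values are mean ± SEM from 12 oocytes.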

[12] = tested on: Oocyte; test: Agonist activity at wild type GluN1/ GluN2A-V783F mutant NMDA receptor (unknown origin) expressed in Xenopus oocytes assessed as relative maximal efficacy measured at 10 uM after 4 days in presence of glycine by two-electrode voltage-clamp recording assay relative to glycine; assay type: cell-based; conditions: Homo sapiens, time 4.0 day; in short: as §2
[13] = target: Ionotropic glutamate receptor NMDA 1/2D (Rattus norvegicus, UniProt P35439+Q62645); test: Agonist activity at rat GluN1/GluN2D NMDA receptor expressed in Xenopus oocytes measured after 4 days in presence of L-glutamte by two-electrode voltage-clamp recording assay; assay type: cell-based, Oocyte; in short: as §3
Sequence of Ionotropic glutamate receptor NMDA 1/2D (Q62645 whole entry, other chains not shown): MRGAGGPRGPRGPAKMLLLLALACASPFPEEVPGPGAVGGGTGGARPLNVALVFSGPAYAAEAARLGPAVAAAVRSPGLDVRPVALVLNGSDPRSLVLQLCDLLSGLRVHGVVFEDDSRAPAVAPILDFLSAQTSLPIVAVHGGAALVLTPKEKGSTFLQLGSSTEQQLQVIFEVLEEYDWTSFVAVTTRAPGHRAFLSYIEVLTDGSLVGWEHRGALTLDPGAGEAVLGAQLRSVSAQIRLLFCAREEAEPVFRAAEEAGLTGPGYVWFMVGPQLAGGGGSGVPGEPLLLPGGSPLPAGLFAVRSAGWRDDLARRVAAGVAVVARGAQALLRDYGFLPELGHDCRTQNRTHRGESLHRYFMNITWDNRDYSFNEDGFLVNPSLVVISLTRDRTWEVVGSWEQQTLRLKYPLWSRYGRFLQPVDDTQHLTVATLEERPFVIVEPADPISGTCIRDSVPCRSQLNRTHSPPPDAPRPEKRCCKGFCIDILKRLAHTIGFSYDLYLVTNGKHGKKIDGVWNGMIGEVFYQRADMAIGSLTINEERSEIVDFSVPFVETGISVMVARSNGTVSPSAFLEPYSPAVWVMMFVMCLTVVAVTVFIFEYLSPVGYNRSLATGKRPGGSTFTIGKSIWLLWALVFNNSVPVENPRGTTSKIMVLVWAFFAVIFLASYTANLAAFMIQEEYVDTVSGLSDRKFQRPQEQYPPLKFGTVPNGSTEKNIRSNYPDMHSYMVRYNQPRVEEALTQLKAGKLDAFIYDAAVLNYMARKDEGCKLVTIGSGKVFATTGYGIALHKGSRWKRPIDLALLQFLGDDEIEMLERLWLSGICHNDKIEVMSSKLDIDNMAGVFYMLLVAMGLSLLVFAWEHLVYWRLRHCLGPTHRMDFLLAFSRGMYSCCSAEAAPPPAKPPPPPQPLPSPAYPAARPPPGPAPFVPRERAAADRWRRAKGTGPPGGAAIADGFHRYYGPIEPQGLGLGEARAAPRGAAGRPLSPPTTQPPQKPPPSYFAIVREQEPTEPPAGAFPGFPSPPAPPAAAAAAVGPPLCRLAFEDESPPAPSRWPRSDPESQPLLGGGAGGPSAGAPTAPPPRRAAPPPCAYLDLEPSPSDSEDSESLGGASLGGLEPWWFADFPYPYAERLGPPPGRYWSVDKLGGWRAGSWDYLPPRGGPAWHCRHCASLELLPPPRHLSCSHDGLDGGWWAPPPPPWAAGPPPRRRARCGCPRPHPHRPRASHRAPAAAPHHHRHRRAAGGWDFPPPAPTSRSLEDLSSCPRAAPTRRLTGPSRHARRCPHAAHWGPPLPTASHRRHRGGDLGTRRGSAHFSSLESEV

- IC50 [1]: 10000 nM
- inhibition [2]: inactive
- EC50 [3]: 110 nM
- EC50 [4]: 410 nM
- Rmax [5]: 45%
- Rmax [6]: 30%
- EC50 [7]: 63 nM
- Ki [8]: 100 nM
- EC50 [9]: 93 nM
- inhibition [10]: inactive
- inhibition [11]: 47%
- Rmax [12]: 9%
- EC50 [13]: 150 nM
SMILES: CCc1ccccc1-c1ccc(C(=O)NC[C@@H](N)C(=O)O)o1
